For 74 sequences, Tm and folding enthalpy results are on record in the array DNA melting data of Ke et al. (doi:10.1101/2024.01.08.574731).

Data set [1] is described as follows: melting temperature; fluorescence melt of hairpins on a sequencing array, two-state fit, raised by 9.35 °C to match UV melts. The settings on record: sodium 0.088 M. The essentials: (§1)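 Melting temperature and folding enthalpy were obtained by bootstrapped two-state fitting. Fits used Cy3 fluorescence of library hairpins with annealed Cy3 and quencher oligos on a sequenced MiSeq flow cell, imaged in 50 mM Na-HEPES pH 8.0, 25 mM NaCl in 2.5 °C steps up to 60 °C and normalised to pre-quench Cy3 and control constructs. Four replicates were combined by inverse-variance weighting, and fitted temperatures were raised by 9.35 °C to match UV melts.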

The nature of data set [2]: folding enthalpy; higher = less favourable; fluorescence melt of hairpins on a sequencing array, two-state fit. The settings on record: sodium 0.088 M. Summed up:
as §1

On to CGCCCTCGGAAACGAGCG (((..(((....)))))), for which the Tm in data set [1] stood at 34.5 °C. The folding enthalpy in data set [2] was -12.2 kcal/mol.
In the same order, the values of CGCCGCGGAAACGCGCG (((.(((....)))))) are 66.6 °C and -16.6 kcal/mol.
As for CGCCGTCGGAAACGAGCG (((..(((....)))))), the Tm in data set [1] worked out at 50.3 °C. In data set [2], the folding enthalpy was -28.4 kcal/mol.
Take CGCGCGGAAACGCATGCG ((((((....)))..))): the Tm in data set [1] came to 52.9 °C. In data set [2], the folding enthalpy was -32.8 kcal/mol.
In the same order, the values of CGCGCGGAAACGCCAGCG ((((((....)))..))) are 53.9 °C and -23 kcal/mol.
In the same order, the values of CGCGCGGAAACGCCCGCG ((((((....)))..))) are 54.7 °C and -29.7 kcal/mol.
In the same order, the values of CGCGCGGAAACGCTCGCG ((((((....)))..))) are 52.5 °C and -23.4 kcal/mol.
For CGCGCGGAAACGCTGGCG ((((((....)))..))), the Tm in data set [1] came out at 53.7 °C. In addition, in data set [2], the folding enthalpy was -29.6 kcal/mol.
For CGCGGAACGATCCGCG ((((((....)))))) the same measures were 67.6 °C and -31.8 kcal/mol.
With CGCGGAACGTCCGCG ((((((...)))))), in data set [1], the Tm was found to be 60.5 °C. Besides, the folding enthalpy in data set [2] was -39.5 kcal/mol.
For the sequence CGCGGAAGCCTCCGCG ((((((....)))))), the Tm in data set [1] amounted to 68.6 °C. Also, in data set [2], the folding enthalpy was -31.3 kcal/mol.
For CGCGGAAGGTCCGCG ((((((...)))))) the same measures were 69.2 °C and -27.1 kcal/mol.
In the same order, the values of CGCGGAATTCTCCGCG ((((((....)))))) are 69.3 °C and -32 kcal/mol.
Turning to CGCGGACAAATCCGCG ((((((....)))))), the Tm in data set [1] came out at 60.9 °C. In data set [2], the folding enthalpy is -40.8 kcal/mol.
For CGCGGACAGCTCCGCG ((((((....)))))) the same measures were 68.2 °C and -30.1 kcal/mol.
CGCGGACAGTTCCGCG ((((((....)))))): the Tm in data set [1] was 66.6 °C. Further, the folding enthalpy in data set [2] was -40.7 kcal/mol.
For CGCGGACCACTCCGCG ((((((....)))))) the same measures were 64 °C and -32.7 kcal/mol.
CGCGGACCATTCCGCG ((((((....)))))): the Tm in data set [1] was determined as 65.3 °C. The folding enthalpy in data set [2] was -37.3 kcal/mol.
In the same order, the values of CGCGGACCGATCCGCG ((((((....)))))) are 68.5 °C and -36.5 kcal/mol.
In the same order, the values of CGCGGACGACTCCGCG ((((((....)))))) are 63.5 °C and -40.8 kcal/mol.
For CGCGGACGCCTCCGCG ((((((....)))))) the same measures were 68.8 °C and -32 kcal/mol.
CGCGGACTTCTCCGCG ((((((....)))))): the Tm in data set [1] came out at 65.9 °C. The folding enthalpy in data set [2] was -35.6 kcal/mol.
For CGCGGAGCGATCCGCG ((((((....)))))) the same measures were 62.2 °C and -23.5 kcal/mol.
In the same order, the values of CGCGTGCGGAAACGCGCG (((..(((....)))))) are 66.1 °C and -12.4 kcal/mol.
In the same order, the values of CGCTACGGAAACGTGCG (((.(((....)))))) are 53.3 °C and -33.2 kcal/mol.
Consider CGCTACGGAAACGTGGCG (((.(((....))).))), for which, in data set [1], the Tm was found to be 59.5 °C. In data set [2], the folding enthalpy was -40.1 kcal/mol.
In the same order, the values of CGCTACGGAAACGTTGCG (((.(((....))).))) are 56.3 °C and -38.7 kcal/mol.
In the same order, the values of CGCTAGAAATAGCG (((((....))))) are 51.8 °C and -24.9 kcal/mol.
In the same order, the values of CGCTCGGAAACGAAAGCG ((((((....)))..))) are 47.2 °C and -27.8 kcal/mol.
Consider CGCTCGGAAACGAAGGCG ((((((....)))..))), for which, in data set [1], the Tm was found to be 44.7 °C. Further, the folding enthalpy in data set [2] was -29.6 kcal/mol.
For CGCTCGGAAACGACCGCG ((((((....)))..))) the same measures were 38.6 °C and -21.6 kcal/mol.
In the same order, the values of CGCTCGGAAACGACGGCG ((((((....)))..))) are 46.6 °C and -22.7 kcal/mol.
In the same order, the values of CGCTCGGAAACGAGGGCG ((((((....)))..))) are 51.7 °C and -12.4 kcal/mol.
In the case of CGCTCGGAAACGATCGCG ((((((....)))..))), the Tm in data set [1] turned out to be 40.2 °C. In data set [2], the folding enthalpy is -24.2 kcal/mol.
For CGCTCTCGGAAACGAGCG (((..(((....)))))) the same measures were 46 °C and -17.5 kcal/mol.
For the sequence CGCTGCGGAAACGCGCG (((.(((....)))))), the Tm in data set [1] amounted to 60.8 °C. Moreover, the folding enthalpy in data set [2] was -27.1 kcal/mol.
In the same order, the values of CGCTGCGGAAACGCTGCG (((.(((....))).))) are 69.2 °C and -30.7 kcal/mol.
On to CGCTTGAAAAAGCG (((((....))))), for which the Tm in data set [1] was found to be 58.2 °C. Moreover, the folding enthalpy in data set [2] was -23.3 kcal/mol.
CGCTTGCGGAAACGCGCG (((..(((....)))))): the Tm in data set [1] is 51.3 °C. The folding enthalpy in data set [2] was -10.8 kcal/mol.
In the same order, the values of CGGAAACGGAAACGTCCG (((..(((....)))))) are 41.1 °C and -22.9 kcal/mol.
For CGGAAGAAATTCCG (((((....))))) the same measures were 46.4 °C and -25.1 kcal/mol.
In the same order, the values of CGGACGGAAACGTCACCG ((((((....)))..))) are 34.4 °C and -11.6 kcal/mol.
With CGGACGGAAACGTGCCG ((((((....))).))), the Tm in data set [1] was 48.4 °C. Also, the folding enthalpy in data set [2] is -18.7 kcal/mol.
Take CGGACGGAAACGTGGCCG ((((((....)))..))): the Tm in data set [1] is 44.1 °C. Moreover, the folding enthalpy in data set [2] was -25.7 kcal/mol.
In the same order, the values of CGGAGGCGGAAACGCCCG (((..(((....)))))) are 54.7 °C and -11.7 kcal/mol.
For CGGATCGGAAACGACCG (((.(((....)))))) the same measures were 49.8 °C and -28.2 kcal/mol.
In the same order, the values of CGGCACGGAAACGTCCG (((.(((....)))))) are 47.9 °C and -21.8 kcal/mol.
As for CGGCATCGGAAACGACCG (((..(((....)))))), in data set [1], the Tm came out at 34.4 °C. In addition, in data set [2], the folding enthalpy was -16.6 kcal/mol.
On to CGGCCCCGGAAACGGCCG (((..(((....)))))), for which, in data set [1], the Tm is 54.4 °C. Moreover, in data set [2], the folding enthalpy is -31.9 kcal/mol.
With CGGCCCGGAAACGGACCG (((.(((....))).))), in data set [1], the Tm was found to be 57.6 °C. Moreover, the folding enthalpy in data set [2] is -37.7 kcal/mol.
In the same order, the values of CGGCCGGAAACGGAACCG ((((((....)))..))) are 46 °C and -26.2 kcal/mol.
For CGGCCGGAAACGGACCG ((((((....))).))), the Tm in data set [1] was found to be 54.6 °C. In addition, the folding enthalpy in data set [2] was -25 kcal/mol.
In the same order, the values of CGGCCGGAAACGGCACCG ((((((....)))..))) are 34.5 °C and -8.06 kcal/mol.
In the same order, the values of CGGCCGGAAACGGCGCCG ((((((....)))..))) are 39.2 °C and -8.21 kcal/mol.
In the same order, the values of CGGCCGGAAACGGTGCCG ((((((....)))..))) are 51.9 °C and -35.8 kcal/mol.
Consider CGGCGCGGAAACGCCCG (((.(((....)))))), for which, in data set [1], the Tm is 56.5 °C. Besides, the folding enthalpy in data set [2] was -16.7 kcal/mol.
For CGGCGTCGGAAACGACCG (((..(((....)))))) the same measures were 47.4 °C and -13.8 kcal/mol.
For the sequence CGGCTCGGAAACGATCCG (((.(((....))).))), the Tm in data set [1] was 49.2 °C. The folding enthalpy in data set [2] was -44.5 kcal/mol.
In the same order, the values of CGGGACCGGAAACGGCCG (((..(((....)))))) are 48.5 °C and -16.1 kcal/mol.
For CGGGATCGGAAACGACCG (((..(((....)))))) the same measures were 40 °C and -22.6 kcal/mol.
For CGGGCCCGGAAACGGCCG (((..(((....)))))) the same measures were 50.3 °C and -13.3 kcal/mol.
CGGGCGGAAACGCAACCG ((((((....)))..))): in data set [1], the Tm turned out to be 49.7 °C. The folding enthalpy in data set [2] was -23.9 kcal/mol.
For CGGGCGGAAACGCACCG ((((((....))).))) the same measures were 60.4 °C and -16.9 kcal/mol.
For CGGGCGGAAACGCGTCCG ((((((....)))..))) the same measures were 53 °C and -23.9 kcal/mol.
Regarding CGGGTGAAAACCCG (((((....))))), the Tm in data set [1] worked out at 68.6 °C. In addition, the folding enthalpy in data set [2] was -28.9 kcal/mol.
For CGGTACGGAAACGTCCCG (((.(((....))).))) the same measures were 46.6 °C and -25 kcal/mol.
For CGGTACGGAAACGTCCG (((.(((....)))))), in data set [1], the Tm was found to be 47.7 °C. In addition, in data set [2], the folding enthalpy is -20.9 kcal/mol.
In the same order, the values of CGGTACGGAAACGTGCCG (((.(((....))).))) are 59.8 °C and -37.5 kcal/mol.
As for CGGTCGGAAACGACTCCG ((((((....)))..))), the Tm in data set [1] is 33.9 °C. Besides, the folding enthalpy in data set [2] is -13.3 kcal/mol.
For CGGTCGGAAACGATACCG ((((((....)))..))) the same measures were 41.2 °C and -26.9 kcal/mol.
For CGGTCTCGGAAACGACCG (((..(((....)))))) the same measures were 46.7 °C and -30 kcal/mol.
For CGGTTCGGAAACGAGCCG (((.(((....))).))) the same measures were 58.6 °C and -50.5 kcal/mol.
Take CGGTTGAAAAACCG (((((....))))): in data set [1], the Tm was 56.2 °C. Moreover, the folding enthalpy in data set [2] is -29.6 kcal/mol.
CGTACCGGAAACGGAACG (((.(((....))).))): in data set [1], the Tm worked out at 50.7 °C. Moreover, the folding enthalpy in data set [2] is -30.7 kcal/mol.
